A selection: hits, their analogues and other compounds. The true share with any hit is near 1.5%.
Wnt act: Wnt/beta-catenin pathway activators, primary screen, cell-based, plate reader, single point | Wnt/beta-catenin reporter cell assay, activator | activation, % at 9.35 µM | 300,000 compounds, 1.2% hits | AID 743398, 2014; in the data active = activation above about 30%, passing the limit was not always enough; inconclusive = no clear call, values can overlap the other calls
MITF act: activators of MITF-driven TRPM1 promoter reporter, primary screen, cell-based, SK-MEL-5, luciferase, single point | SK-MEL-5 TRPM1-promoter luciferase, 24 h; % of positive control, neutral wells = 0 | activation, % at 12.5 µM | 300,000 compounds, 0.75% hits | AID 588334, 2011;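 active = mean activation of at least 80% with every replicate also reaching 80%; inconclusive = mean reaches 80% but some replicate falls short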
Cneo AK release: Cryptococcus neoformans cell lysis inducers, primary screen, AK release luminescence, single concentration; C. neoformans lysis, adenylate kinase release luminescence, 4 h; normalised: neutral wells 0, clomiphene wells 100; lysis activity, % at 15 µM; 360,000 compounds, 0.2% hits;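 active = mean lysis activity across replicates of at least 80%, whatever share of replicates individually reach that level; inactive = mean lysis activity below 80%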
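read-out = cell lysis signal | test system = log-phase Cryptococcus neoformans yeast cells | input = cells at 5 × 10^6 per mL | medium = fresh YPD growth medium | signal = luminescent adenylate kinase detection reagent | timing = 4 h at 37 °C static, read 1 h later | dosing = single dose | controls = Clomiphene as positive lysis control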
PGC1a acetyl inh: inhibitors of PGC1a acetylation signal, primary screen, cell-based, U2OS, AlphaScreen, inhibitor mode; inhibition, % at 15.6 µM; 350,000 compounds, 0.17% hits; AlphaScreen anti-acetyl-lysine; with virally co-expressed GCN5 acetyltransferase;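 active = every replicate shows inhibition of at least 40%; inconclusive = mean inhibition at least 40% but some replicate below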
Each line names hits and unclear results; the compound was inactive in the other large screens.

O=C(Nc1nccs1)[C@@H]1[C@@H](CO)[C@@H]2Cn3c(cccc3=O)[C@H]1N2C(=O)C1CCCCC1	none (no result: Wnt act, MITF act, Cneo AK release)
CN(C)c1ccc(NC(=O)Nc2ccc3c(c2)nnn3C)cc1	none (no result: MITF act)
O=C(O)c1ccc(CSc2nnc(-c3ccccc3)n2-c2ccccc2)cc1	Wnt act 34.9 (no result: Cneo AK release)
O=c1cc(-c2ccccc2)[nH]c2nc3ccccc3n12	Wnt act 47
CCCC(=O)Nc1ccc2c(c1)OC[C@H](C)N(Cc1cncnc1)C[C@@H](C)[C@H](OC)CN(C)C2=O	none (no result: Wnt act, MITF act)
Cc1ccc(S(=O)(=O)N2CC[C@@H]3[C@@H](CO)Nc4ccc(-c5ccccc5F)cc4[C@@H]32)cc1	none (no result: Wnt act, MITF act)
Cc1cc(=O)[nH]c2c1cnn2Cc1ccccc1	none (no result: Wnt act)
Cc1ccc(/C=C2/CNC/C(=C/c3ccc(C)cc3)C2=O)cc1	PGC1a acetyl inh 74 (no result: Cneo AK release)
COC(=O)c1ccc(CN2CCCC(CNC(=O)Cc3ccc(OC)cc3)C2)cc1 (configuration not stated)	Wnt act 36 (no result: MITF act)
O=C(C[C@H]1CC[C@H](NC(=O)Cc2ccccn2)[C@@H](CO)O1)NCCc1ccccc1	none (no result: Wnt act, MITF act)
CO[C@H](CN(C)C(=O)C1CCOCC1)[C@@H](C)CN(C(=O)Nc1ccc(C(F)(F)F)cc1)[C@@H](C)CO	none (no result: Wnt act, MITF act)
CCCNC(=O)N1CC2(CCN(C(=O)CN(C)C)CC2)c2c(n(C)c3cc(OC)ccc23)[C@@H]1CO	none (no result: Wnt act, MITF act, Cneo AK release)
NS(=O)(=O)c1ccc(N=NN2CCCCC2)cc1	Wnt act 38.8 (no result: Cneo AK release, PGC1a acetyl inh)
CC(C)CC#Cc1cnc2c(c1)C(=O)N([C@H](C)CO)C[C@@H](C)[C@@H](CN(C)C(=O)c1ccc3c(c1)OCO3)O2	Cneo AK release 88.6 (no result: Wnt act, MITF act)
C[C@H]1CN([C@@H](C)CO)C(=O)c2ccccc2-c2ccccc2CO[C@@H]1CN(C)Cc1ccncc1	none (no result: Wnt act, MITF act)
C[C@H]1CN([C@@H](C)CO)C(=O)c2cc(NS(=O)(=O)c3ccccc3)ccc2O[C@@H]1CN(C)S(=O)(=O)c1ccc(Cl)cc1	none (no result: Wnt act, MITF act, Cneo AK release)
O=C(O)c1ccc(CSc2nnc(-c3ccccc3Cl)n2-c2ccccc2)cc1	none (no result: Cneo AK release)
CC(=O)Nc1nc(C2COc3ccccc3O2)cs1 (configuration not stated)	none (no result: Wnt act)
Cc1noc(C)c1NC(=O)Nc1cccc2c1O[C@H](CN(C)S(=O)(=O)c1cn(C)cn1)[C@H](C)CN([C@H](C)CO)C2=O	Cneo AK release 96 (no result: Wnt act, MITF act)
O=C1/C(=C\c2ccsc2)N2CCC1CC2	Wnt act 32.7 (no result: PGC1a acetyl inh)
Nc1ccc(CSc2ccc(Cl)cc2)c(Cl)c1	Wnt act 57, MITF act 135
CCn1cc(Br)c(C(=O)Nc2sc3c(c2C(N)=O)CCCC3)n1	none (no result: Wnt act, PGC1a acetyl inh)
C[C@@H]1CN([C@H](C)CO)C(=O)c2cc(-c3ccc(F)cc3)cnc2O[C@@H]1CN(C)Cc1ccc(F)cc1	none (no result: Wnt act, MITF act, Cneo AK release)
CN(c1ccc(C(=O)COC(=O)C2CC2)cc1)S(C)(=O)=O	MITF act 83
Cc1c(C(=O)NC(=S)NCC(C)C)oc2ccccc12	MITF act 90
Cc1cc(C)nc(N/N=C/c2ccccc2OCc2ccc(Cl)cc2)n1	Wnt act 35 (no result: PGC1a acetyl inh)
Cc1noc(C)c1NC(=O)Nc1cccc2c1O[C@@H](CN(C)C(=O)Nc1ccc3c(c1)OCO3)[C@H](C)CN([C@@H](C)CO)C2=O	none (no result: Wnt act, MITF act)
O=C(Cn1cnc2c(nnn2-c2cccc(Cl)c2)c1=O)N1CCOCC1	Wnt act 56.4
CCCC#Cc1ccc2c(c1)O[C@@H](CN(C)C(C)=O)[C@H](C)CN([C@H](C)CO)S2(=O)=O	none (no result: Wnt act, MITF act)
COc1cccc(NC(=O)Nc2ccc(Br)cn2)c1	MITF act 106
CCN(CC)C(=O)Nc1cnc2ccccc2c1	none (no result: Wnt act, PGC1a acetyl inh)
O=C(/C=C/c1ccccc1)c1ccc2c(c1)OCCCCO2	MITF act 91.3
COc1ccccc1C(=O)N(C)c1nnc(-c2ccccc2)s1	Wnt act 40 (no result: PGC1a acetyl inh)
O=C(c1cccs1)N1CCC(c2ccccc2)C1 (configuration not stated)	Wnt act 50.7 (no result: Cneo AK release)
Cc1ccc(NC(=O)Nc2ccc(F)cc2)nc1	MITF act 82 (no result: Wnt act)
C[C@@H](O)C#Cc1ccc([C@H]2[C@H]3CN(C(=O)c4ccncc4)CCCCN3[C@H]2CO)cc1	none (no result: Wnt act, MITF act)
O=C(NCc1ccccc1Cl)c1cc2ccccc2oc1=O	none (no result: MITF act, PGC1a acetyl inh)
CCCC(=O)Nc1ccc2c(c1)OC[C@H](C)N(Cc1cccc(F)c1)C[C@H](C)[C@@H](OC)CN(C)C2=O	none (no result: Wnt act, MITF act, Cneo AK release)
CO[C@H](CN(C)Cc1cc(F)ccc1F)[C@@H](C)CN([C@@H](C)CO)S(=O)(=O)c1ccc(F)cc1	Cneo AK release 91 (no result: Wnt act, MITF act)
CCCCSc1nc2c(cnn2-c2ccccc2)c(=O)n1N	none
Cc1cc(C(F)(F)F)n(-c2nc(C(=O)NNS(=O)(=O)c3ccccc3[N+](=O)[O-])cs2)n1	PGC1a acetyl inh 110 (no result: Cneo AK release)
C/C=C/c1ccc([C@H]2[C@H](CO)N(C(C)=O)C23CN(C(=O)c2ccncc2)C3)cc1	none (no result: Wnt act, MITF act, Cneo AK release)
CCCSc1nc2c(cnn2-c2ccccc2)c(=O)n1N	Wnt act 41 (no result: MITF act)
CCCNC(=O)Nc1ccc2c(c1)C(=O)N(C)C[C@H](OC)[C@@H](C)CN(Cc1ccccc1)[C@H](C)CO2	none (no result: Wnt act, MITF act, Cneo AK release)
C[C@@H]1CN([C@@H](C)CO)C(=O)c2cc(C#CCN(C)C)cnc2O[C@H]1CN(C)Cc1cccc(C(=O)O)c1	none (no result: Wnt act, MITF act)
COc1ccc(C(CC(=O)Nc2ccccn2)N2Cc3ccccc3C2=O)cc1 (configuration not stated)	PGC1a acetyl inh 76
Cc1ccc(O)c(/C=N/NC(=O)CN2CCCC2)c1	PGC1a acetyl inh 84 (no result: MITF act)
O=C(CSc1nc2ccccc2[nH]1)c1ccco1	none (no result: Wnt act)
N[C@H]1CC[C@H](CCn2cc(-c3ccccn3)nn2)O[C@@H]1CO	none (no result: Wnt act, MITF act)
COc1ccc(S(=O)(=O)Nc2ccccc2OC)cc1NC(=O)c1cc2ccccc2oc1=O	MITF act 90 (no result: Wnt act)
CC(C)CC#Cc1ccc2c(c1)O[C@@H](CN(C)Cc1ccc3c(c1)OCO3)[C@H](C)CN([C@H](C)CO)S2(=O)=O	PGC1a acetyl inh 53 (no result: Wnt act, MITF act)
O=C(Nc1ccccc1)N1CCC(c2ccccc2)C1 (configuration not stated)	MITF act 105.5 (no result: Wnt act)
Cc1cc(C)nc(NS(=O)(=O)c2ccc(NC(=O)Nc3ccccc3)cc2)n1	PGC1a acetyl inh 97 (no result: Cneo AK release)
O/N=C(/CCc1ccccc1)c1ccc2c(c1)OCCO2	MITF act 92.3
O=C1/C(=C/c2ccc(O)cc2)COc2ccccc21	Wnt act 31 (no result: PGC1a acetyl inh)
O=C(C1CC12CCCC2)N1CCC(CO)(Cc2ccccc2Cl)CC1 (configuration not stated)	Wnt act 56 (no result: Cneo AK release, PGC1a acetyl inh)
CCCN1C[C@@H](C)[C@@H](OC)CN(C)C(=O)c2cc(NC(=O)c3cccc(F)c3)ccc2OC[C@@H]1C	none (no result: Wnt act, MITF act)
CCC(=O)N(C)C[C@H]1Oc2ncc(-c3ccccc3C)cc2C(=O)N([C@H](C)CO)C[C@@H]1C	none (no result: Wnt act, MITF act, PGC1a acetyl inh)
CCOc1ccccc1C(=O)N[C@H](C(=O)Nc1nc2c(s1)CCCC2)C(C)C	none (no result: Cneo AK release, PGC1a acetyl inh)
CC=Cc1ccc2n(c1=O)C[C@H]1[C@H](CO)[C@@H](C(=O)NCc3ccc4c(c3)OCO4)[C@@H]2N1C(=O)C1CC1 (mixture of isomers)	Cneo AK release 104 (no result: Wnt act, MITF act)
C/C(=N\NC(=O)c1cc(C)[nH]n1)c1ccc(-c2ccccc2)cc1	PGC1a acetyl inh 79.4
Cc1noc(C)c1NC(=O)Nc1ccc2c(c1)CC(=O)N([C@@H](C)CO)C[C@@H](C)[C@H](CN(C)S(=O)(=O)c1ccc(Cl)cc1)O2	none (no result: Wnt act, MITF act)
CCCNC(=O)N(C)C[C@H]1Oc2ncc(C#CC3CCCCC3)cc2C(=O)N([C@@H](C)CO)C[C@@H]1C	Cneo AK release 109 (no result: Wnt act, MITF act)
CS(=O)(=O)Nc1ccc2c(c1)[C@H]1C[C@@H](CC(=O)NCc3ccc(Cl)cc3)O[C@H](CO)[C@H]1O2	none (no result: Wnt act, MITF act)
COc1ccc(/C=C(\C#N)C(=O)Nc2ccccn2)cc1	none
C[C@H]1CN([C@@H](C)CO)C(=O)c2ccccc2-c2ccccc2CO[C@H]1CN(C)Cc1ccc(C(=O)O)cc1	none (no result: Wnt act, MITF act)
Cc1ccc(OCCSc2nc(N)cc(N)n2)cc1	MITF act inconclusive (no result: Cneo AK release)
Cc1ccc(C)n1-c1ccc(-c2ccn[nH]2)cc1	none
Cc1ccc(/C=N/Nc2nc3ccccc3[nH]2)s1	Wnt act 156
CCC(=O)N1CC2(C1)CN(Cc1ccccc1Cl)[C@H](CO)c1c2c2ccc(OC)cc2n1C	none (no result: Wnt act, MITF act, Cneo AK release)

Assay outcomes from PubChem BioAssay.
